Data set [1] relates to Escherichia coli. Nature of the data set: Antibacterial activity against Escherichia coli ATCC 25922 measured after 18 to 24 hrs in presence of CaCl2. In kind it is functional.
Data set [2] relates to Candida albicans. Nature of the data set: Antifungal activity against Candida albicans cgmcc2.2086 measured after 48 hrs in presence of KCl by broth microdilution method. In kind it is functional. Particulars: cgmcc2.2086, 48 h.
Data set [3] has as its system Salmonella typhimurium. In words: Bactericidal activity against Salmonella typhimurium C7731 incubated for 24 hrs followed by replating on agar plate and measured after overnight incubation. In kind it is functional, Salmonella enterica subsp. enterica serovar Typhimurium. Particulars: Salmonella enterica, C7731, 24 h; read-out: MBC>99.9. In a few lines:
(§1)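 Mid-log bacteria diluted in MHB to (0.5–1) × 10^5 CFU/mL and mixed 1:1 with peptide serially diluted in 0.2% BSA. After 24 h at 37 °C, 50 μL of each mixture was plated on agar and incubated overnight. MBC taken as the lowest concentration killing >99.9% of cells. At least three independent experiments, each with three technical replicates.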

A short description of data set [4]: Therapeutic index, ratio of MHC10 for hemolytic activity in human RBC to MIC95 against Candida parapsilosis cgmcc2.3989. The format is toxicity. The note with it: human red blood cells (erythrocytes), read-out: TI. The method in brief: (§2)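 Therapeutic index = MHC divided by MIC. MHC is the lowest concentration giving >10% lysis of human RBC (1 h, 37 °C, 1-128 µM, A576). MIC is 95% growth inhibition by broth microdilution: bacteria in MHB 24 h at 37 °C; Candida in MOPS-buffered RPMI 1640 at (0.5–1) × 10^3 CFU mL−1, 48 h at 28 °C.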

Data set [5] relates to Escherichia coli. In words: Bactericidal activity against Escherichia coli ATCC 25922 incubated for 24 hrs followed by replating on agar plate and measured after overnight incubation. In kind it is functional. Particulars: ATCC 25922, 24 h, read-out: MBC>99.9. In a few lines:
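After the 24 h, 37 °C MHB microdilution (0.5–1 × 10^5 CFU mL−1 inoculum, peptides diluted in 0.2% BSA), 50 μL from each well was plated on agar and incubated overnight. MBC was taken as the lowest concentration killing >99.9% of cells. Three or more independent experiments, each with triplicate technical replicates.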

Data set [6] deals with Escherichia coli. Nature of the data set: Antibacterial activity against Escherichia coli ATCC 25922 measured after 18 to 24 hrs in presence of KCl. The format is functional.
Data set [7] has as its system Candida albicans. In words: Antifungal activity against Candida albicans cgmcc2.2086 measured after 48 hrs in presence of ZnCl by broth microdilution method. The format is functional. The note with it: cgmcc2.2086, 48 h.
Data set [8] deals with Escherichia coli. Nature of the data set: Antibacterial activity against Escherichia coli 078 measured after 24 hrs. The note with it: Escherichia coli, 078, 24 h. The format is functional. The method in brief: (§3)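 Broth microdilution adapted from NCCLS. Mid-log bacteria were diluted in MHB to a final (0.5–1) × 10^5 CFU mL−1. Peptides were serially diluted in 0.2% BSA and mixed with an equal volume of cells. After 24 h at 37 °C, MIC was read at A492 as the lowest concentration inhibiting 95% of growth. At least three independent experiments, each with three technical replicates.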

Data set [9] is described as follows: Therapeutic index, ratio of MHC10 for hemolytic activity in human RBC to MIC95 against Escherichia coli ATCC 25922. The note with it: human red blood cells (erythrocytes), pooled result: one value given for 9 cell lines, strains, targets or settings, read-out: TI. The format is toxicity. The method in brief: as §2
Data set [10] deals with Escherichia coli. Nature of the data set: Bactericidal activity against Escherichia coli UB1005 incubated for 24 hrs followed by replating on agar plate and measured after overnight incubation. In kind it is functional. Particulars: UB1005, 24 h, read-out: MBC>99.9. In a few lines: as §1
Data set [11] relates to Staphylococcus aureus. In words: Bactericidal activity against Staphylococcus aureus ATCC 29213 incubated for 24 hrs followed by replating on agar plate and measured after overnight incubation. In kind it is functional. Particulars: ATCC 29213, 24 h, read-out: MBC>99.9. The method in brief: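 After the 24 h, 37 °C MHB microdilution MIC assay, 50 μL from each well was plated on agar and incubated overnight. MBC taken as lowest peptide concentration killing >99.9% of cells. At least three independent experiments, each with three technical replicates.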

In data set [12] the test system is Candida albicans. Nature of the data set: Antifungal activity against Candida albicans cgmcc2.2086 measured after 48 hrs in presence of CaCl by broth microdilution method. In kind it is functional. The note with it: cgmcc2.2086, 48 h. In general terms: In broth dilution the organism is exposed to a series of concentrations in liquid medium.
Data set [13] has as its system Staphylococcus epidermidis. Nature of the data set: Bactericidal activity against Staphylococcus epidermidis ATCC 12228 incubated for 24 hrs followed by replating on agar plate and measured after overnight incubation. The note with it: ATCC 12228, 24 h, read-out: MBC>99.9. In kind it is functional. In a few lines:
as §1

Data set [14] concerns Escherichia coli. Nature of the data set: Antibacterial activity against Escherichia coli ATCC 25922 measured after 18 to 24 hrs in presence of ZnCl2. The format is functional.
The subject of data set [15] is Escherichia coli. Nature of the data set: Antibacterial activity against Escherichia coli ATCC 25922 measured after 24 hrs. Particulars: ATCC 25922, 24 h. In kind it is functional. In a few lines:
as §3

Data set [16] in a line: Conformational stability in sodium dodecyl sulfate at 35 uM by CD spectra analysis. The format is physicochemical. The method in brief:
(§4)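 CD spectra from 190 to 250 nm of peptide at 35 μM in 10 mM PBS, 30 mM SDS micelles or 50% TFE, recorded in a 1.0-mm quartz cell. Ellipticity was converted to mean residue ellipticity. Three independent scans, each averaged over more than 3 runs.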

A short description of data set [17]: Therapeutic index, ratio of MHC10 for hemolytic activity in human RBC to MIC95 against Staphylococcus aureus ATCC 25923. The format is toxicity. Particulars: human red blood cells (erythrocytes), read-out: TI. The method in brief: as §2
For data set [18], the system named is Candida parapsilosis. In words: Fungicidal activity against Candida parapsilosis cgmcc2.3989 incubated for 48 hrs followed by replating on YM agar plate and measured after 48 hrs. In kind it is functional. In a few lines: (§5)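 Yeast diluted in MOPS-buffered RPMI 1640 to (0.5–1) × 10^3 CFU/mL (CLSI M27-A2, modified) and mixed 1:1 with peptide serially diluted in 0.2% BSA. After 48 h at 28 °C, 50 μL per well was plated on YM agar and incubated 48 h at 28 °C. MFC taken as the lowest concentration killing ≥99.9% of cells. Three or more independent experiments, triplicate wells.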

Data set [19] has as its system Candida albicans. In words: Fungicidal activity against Candida albicans cgmcc2.2086 incubated for 48 hrs followed by replating on YM agar plate and measured after 48 hrs. The format is functional. The method in brief: as §5
A short description of data set [20]: Conformational stability in sodium dodecyl sulfate assessed as beta-sheet conformation by measuring absorption spectra at maximum dichroic band at 35 uM by CD spectra analysis. The format is physicochemical. In a few lines:
as §4

Data set [21] can be described thus: Conformational stability in sodium dodecyl sulfate assessed as beta-sheet conformation by measuring absorption spectra at minimum dichroic band at 35 uM by CD spectra analysis. In kind it is physicochemical. The method in brief: as §4

Some results are limits rather than exact numbers.

The MBC is the smallest concentration meeting the test's criterion for killing.

On to H-AARIILRGRFR-NH2, for which the MIC95 in data set [1] is 64 µM; in data set [2] it was 128 µM; in [6], 8 µM; in [7], more than 128 µM; in [8], 4 µM; in data set [12], more than 128 µM. Also, the MIC95 in [14] and in data set [15] was 4 µM in each case. For the same substance, the MBC is 16 µM in data set [3]; 8 µM in data set [5]; 8 µM in [10]; 8 µM in [11]; 16 µM in data set [13]. For the same substance, the results for the selectivity ratio in data set [4], in data set [9] and in data set [17] were 5.04, 54.3 and 26.9, respectively. Further, the Stability result in [16] was “Unstable”.

H-AARIILRRRFR-NH2: the MIC95 is 128 µM in data set [1]; 128 µM in data set [2]; 64 µM in [6]; more than 128 µM in [7]; 16 µM in [8]; more than 128 µM in data set [12]. The MIC95 in [14] and in data set [15] was 8 µM in each case. Further, the MBC is 16 µM in data set [3]; 16 µM in data set [5]; 64 µM in data set [10]; 32 µM in data set [11]; 32 µM in data set [13]. Besides, the selectivity ratio in [4] was found to be 3.17; in data set [9], 14.8; in data set [17], 13.4. Also, in [18], the “MFC<=99.9” value was 128 µM. The Stability result in data set [16] is on record as “Unstable”.

Regarding H-AARIILRNRFR-NH2, the MIC95 in data set [1] was more than 128 µM; in [2], more than 128 µM; in [6] it was 64 µM; in data set [7], more than 128 µM; in data set [8], 16 µM; in data set [12], more than 128 µM. Besides, the MIC95 in [14] and in data set [15] was 32 µM each time. In addition, the minimum bactericidal concentration (MBC) in data set [3] was 128 µM; in [5], 64 µM; in data set [10], 32 µM. Besides, the results for the selectivity ratio in [4], in [9] and in data set [17] were 2, 9.33 and 2, respectively. The Stability entry in data set [16] was “Unstable”.

As for H-AARIILRPRFR-NH2, the MIC95 was 128 µM in data set [1]; more than 128 µM in [2]; 16 µM in data set [6]; more than 128 µM in [7]; 8 µM in [8]; more than 128 µM in data set [12]. The figures for the MIC95 in [14] and in [15] were 32 µM and 16 µM, respectively. Besides, the MBC in data set [3] was determined as 32 µM; in [5], 32 µM; in data set [10], 16 µM. The selectivity ratio in data set [4] was 2; in data set [9] it was 16; in data set [17] it was 2. Besides, the Stability entry in data set [16] is “Unstable”.

Turning to H-AARIILRDRFR-NH2, the MIC95 in [1] is more than 128 µM; in data set [2], more than 128 µM; in [6] it was 128 µM; in [7] it was more than 128 µM; in data set [8] it was more than 128 µM; in data set [12] it was more than 128 µM. For the same substance, the results for the MIC95 in data set [14] and in [15] were more than 128 µM and not below 128 µM, respectively. Besides, the selectivity ratio in data set [4], in data set [9] and in data set [17] was 2 each time. Besides, the Stability entry in data set [16] is given as “Unstable”.

In the case of H-AARIILRIRFR-NH2, the MIC95 in [1] is 32 µM; in data set [2], 8 µM; in [6], 2 µM; in data set [7], 8 µM; in data set [8], 2 µM; in data set [12], 64 µM. The MIC95 in data set [14] and in data set [15] was 4 µM throughout. The MBC is 8 µM in data set [3]; 4 µM in data set [5]; 8 µM in [10]; 4 µM in [11]; 4 µM in data set [13]. In addition, the selectivity ratio in data set [4] was determined as 25.4; in data set [9], 37.3; in data set [17] it was 64. Further, the “MFC<=99.9” value in data set [19] and in data set [18] was 8 µM throughout. In data set [20], the “Wavelength of maximum dichroic band” value is given as 200 nm. The Activity in [21] lay within 216 to 220 nm.

For the substance H-AAKIILNPKFR-NH2, the MIC95 in [1] was more than 128 µM; in [2], more than 128 µM; in data set [6], 128 µM; in [7], more than 128 µM; in data set [8] it was more than 128 µM; in data set [12], more than 128 µM. For the same substance, the MIC95 in [14] and in [15] was more than 128 µM each time. For the same substance, the selectivity ratio in data set [4], in [9] and in [17] was 2 in each case. Also, in data set [16], the Stability entry is “Unstable”.

As to H-AARIILRWFRR-NH2, the MIC95 in data set [1] was 4 µM; in [2] it was 8 µM; in [6], 2 µM; in data set [7] it was 8 µM; in [8], 2 µM; in data set [12] it was 32 µM. The MIC95 in data set [14] and in [15] was 2 µM each time. For the same substance, the MBC in data set [3] stood at 8 µM; in data set [5] it was 2 µM; in [10], 4 µM; in data set [11] it was 8 µM; in data set [13], 4 µM. For the same substance, the selectivity ratio came out at 50.8 in data set [4], 87.1 in data set [9] and 53.8 in [17]. Further, the “MFC<=99.9” value in [19] and in [18] was 8 µM in each case. In addition, the “Wavelength of maximum dichroic band” value in data set [20] is 200 nm. In addition, the Activity in [21] lay within 216 to 220 nm.

The values above are taken from ChEMBL document CHEMBL4350958, “Rational Design of Short Peptide Variants by Using Kunitzin-RE, an Amphibian-Derived Bioactivity Peptide, for Acquired Potent Broad-Spectrum Antimicrobial and Improved Therapeutic Potential of Commensalism Coinfection of Pathogens” (J Med Chem, 2019).
